Reference: PMC5903430 (The international journal of biochemistry & cell biology, 2017)
“And” between values parts separate entries of the source, which are not always exact repeats. Equal entries are not always repeated. Structures can show the parent of a compound that is named as a salt. Where two headings read alike, the source gives them in different places.

Key:
α3β4 and α4β2 AChRs = settings: 20 μM; ref Glick et al., 2002a; cited from earlier work
hα4β2 AChR = hα4β2 AChR (Homo sapiens, UniProt P17787+P43681); assay type: cell-based; settings: for hα4β2/hα3β4 IC50 ratio (selectivity): ratio using hα3β4 data of Arias et al., 2015; for IC50: read-out: IC50 (inhibitory potency)
Sequence of hα4β2 AChR (P17787 26-502): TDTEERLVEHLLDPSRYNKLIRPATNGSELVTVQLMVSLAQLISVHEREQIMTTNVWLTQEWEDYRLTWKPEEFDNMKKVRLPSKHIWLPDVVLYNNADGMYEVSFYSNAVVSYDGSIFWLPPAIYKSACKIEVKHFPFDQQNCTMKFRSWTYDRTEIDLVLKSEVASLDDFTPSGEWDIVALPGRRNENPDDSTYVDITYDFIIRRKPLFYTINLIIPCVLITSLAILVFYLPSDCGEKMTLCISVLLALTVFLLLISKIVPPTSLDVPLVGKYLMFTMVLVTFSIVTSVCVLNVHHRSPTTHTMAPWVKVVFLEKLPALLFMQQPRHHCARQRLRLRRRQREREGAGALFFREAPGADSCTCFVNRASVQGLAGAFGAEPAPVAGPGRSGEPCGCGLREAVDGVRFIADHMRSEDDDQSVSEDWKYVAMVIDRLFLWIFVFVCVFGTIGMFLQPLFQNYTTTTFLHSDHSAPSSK
Sequence of hα4β2 AChR (P43681 29-627): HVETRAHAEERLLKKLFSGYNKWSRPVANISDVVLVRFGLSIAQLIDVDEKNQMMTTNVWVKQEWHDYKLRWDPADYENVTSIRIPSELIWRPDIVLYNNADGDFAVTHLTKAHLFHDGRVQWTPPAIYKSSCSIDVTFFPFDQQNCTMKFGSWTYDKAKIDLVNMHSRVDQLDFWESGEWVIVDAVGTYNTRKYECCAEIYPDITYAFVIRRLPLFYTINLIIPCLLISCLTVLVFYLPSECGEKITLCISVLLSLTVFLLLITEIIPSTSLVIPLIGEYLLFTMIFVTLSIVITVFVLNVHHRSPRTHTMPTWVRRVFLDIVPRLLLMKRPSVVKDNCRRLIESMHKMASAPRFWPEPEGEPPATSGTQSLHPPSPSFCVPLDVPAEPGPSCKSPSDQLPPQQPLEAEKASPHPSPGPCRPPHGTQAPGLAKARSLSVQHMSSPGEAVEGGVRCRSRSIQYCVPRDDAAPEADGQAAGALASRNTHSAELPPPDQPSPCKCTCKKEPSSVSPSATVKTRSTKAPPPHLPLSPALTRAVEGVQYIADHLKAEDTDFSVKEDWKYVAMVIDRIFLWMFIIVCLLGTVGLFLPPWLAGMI

hα7 AChR = hα7 AChR (Homo sapiens, UniProt P36544); assay type: cell-based; settings: for hα7/hα3β4 IC50 ratio (selectivity): ratio using hα3β4 data of Arias et al., 2015
Sequence of hα7 AChR (P36544 23-502): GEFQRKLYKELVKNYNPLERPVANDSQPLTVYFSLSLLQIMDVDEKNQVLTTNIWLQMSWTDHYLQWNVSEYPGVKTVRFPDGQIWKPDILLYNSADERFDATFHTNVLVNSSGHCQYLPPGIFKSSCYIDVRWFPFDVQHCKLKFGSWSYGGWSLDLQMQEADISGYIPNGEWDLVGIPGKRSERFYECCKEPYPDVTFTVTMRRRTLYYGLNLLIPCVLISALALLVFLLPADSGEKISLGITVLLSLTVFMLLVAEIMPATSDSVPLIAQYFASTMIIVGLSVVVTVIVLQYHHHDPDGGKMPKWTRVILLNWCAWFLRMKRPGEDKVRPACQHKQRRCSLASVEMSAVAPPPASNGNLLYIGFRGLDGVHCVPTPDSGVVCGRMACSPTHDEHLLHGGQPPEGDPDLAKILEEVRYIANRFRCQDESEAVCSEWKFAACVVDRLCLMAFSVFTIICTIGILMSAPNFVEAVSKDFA

[1] = system: MHb (VI) neurons (endogenous α3β4* AChRs); assay: Patch-clamp recording of ACh-evoked currents from MHb; assay type: cell-based, mouse; settings: for Reversibility of inhibition of ACh-evoked currents after washing: 180 μM, washing 13 min ((±)-18-MC) or 10 min ((+)-catharanthine); for IC50: read-out: IC50 (inhibitory potency on ACh-evoked currents), 100 μM ACh puffs, MHb (VI) neurons, single exponential fit
Procedure, shortened: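 Male C57BL/6J mice, 8–24 weeks. Coronal 250 μm slices through the medial habenula, recovered in oxygenated solution at 33 °C for 12 min. Neurons visualised by IR/DIC. Internal solution contained 2 mM QX-314. ACh (100 μM) puffed for 250 ms at 12 psi, with 1 μM atropine in the superfusate. Test compound at 0.07–180 μM; peak amplitudes measured before and after washout. Nonlinear least-squares fit gave IC50.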

α1β1γδ AChR = assay: Selectivity for hα3β4 over α1β1γδ AChRs; assay type: cell-based, human; settings: ref Arias et al., 2011
hα3β4 AChR = settings: read-out: IC50 at hα3β4 AChRs; HEK293-hα3β4 cells; ref Arias et al., 2015; cited from earlier work
[2] = ref Zhang et al., 2002; Maissonneuve and Glick, 2003; cited from earlier work
[3] = target: hα3β4 AChR ([3H]ibogaine sites) (Homo sapiens, UniProt P30926+P32297); assay: [3H]ibogaine competition binding to hα3β4 AChR membranes from HEK293-hα3β4 cells
Sequence of hα3β4 AChR ([3H]ibogaine sites) (P32297 32-505): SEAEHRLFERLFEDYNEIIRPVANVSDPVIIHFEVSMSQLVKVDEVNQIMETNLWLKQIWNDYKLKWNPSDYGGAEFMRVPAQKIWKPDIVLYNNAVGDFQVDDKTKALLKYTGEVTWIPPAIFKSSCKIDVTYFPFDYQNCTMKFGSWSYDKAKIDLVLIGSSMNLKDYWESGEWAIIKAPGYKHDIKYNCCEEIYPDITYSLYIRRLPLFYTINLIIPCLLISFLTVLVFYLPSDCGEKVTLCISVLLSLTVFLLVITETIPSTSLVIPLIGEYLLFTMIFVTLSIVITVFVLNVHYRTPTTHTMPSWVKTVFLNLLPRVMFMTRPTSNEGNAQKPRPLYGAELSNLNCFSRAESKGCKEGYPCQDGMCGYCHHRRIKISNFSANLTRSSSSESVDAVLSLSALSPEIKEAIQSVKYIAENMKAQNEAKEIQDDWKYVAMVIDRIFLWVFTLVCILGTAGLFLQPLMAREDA
Sequence of hα3β4 AChR ([3H]ibogaine sites) (P30926 22-498): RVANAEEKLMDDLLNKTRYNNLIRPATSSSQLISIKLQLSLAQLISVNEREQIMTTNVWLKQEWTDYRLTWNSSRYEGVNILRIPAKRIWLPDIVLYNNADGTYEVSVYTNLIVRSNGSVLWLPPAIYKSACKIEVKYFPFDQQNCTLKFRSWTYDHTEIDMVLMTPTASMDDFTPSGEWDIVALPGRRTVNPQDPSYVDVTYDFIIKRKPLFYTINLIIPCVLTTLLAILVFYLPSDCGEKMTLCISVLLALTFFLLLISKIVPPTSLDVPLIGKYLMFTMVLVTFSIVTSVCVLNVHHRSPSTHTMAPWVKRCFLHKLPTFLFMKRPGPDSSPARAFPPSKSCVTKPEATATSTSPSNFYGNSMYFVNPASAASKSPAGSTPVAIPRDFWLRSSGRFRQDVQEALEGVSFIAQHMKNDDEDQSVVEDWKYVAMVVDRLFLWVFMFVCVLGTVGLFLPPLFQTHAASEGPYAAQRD

[4] = hα7, inhibition of 1.0 μM (±)-epibatidine-induced Ca2+ influx

In the case of 12-methoxyibogamine [(−)-ibogaine], the “AChR subtypes inhibited in voltage-clamp recordings” value (α3β4 and α4β2 AChRs) is listed as “inhibits both α3β4 and α4β2 subtypes”.
In the case of `CNCC[C@H]1CC2CN3CCc4c([nH]c5ccccc45)[C@](C(=O)OC)(C2)[C@H]13` (racemic) [(±)-18-MAC, (±)-18-Methylaminocoronaridine], the “nH (Hill coefficient)” value (hα4β2 AChR) is reported as 1.40 ± 0.14, the “hα4β2/hα3β4 IC50 ratio (selectivity)” value (hα4β2 AChR) is reported as 7.9 x-fold and the IC50 (hα4β2 AChR) is reported as 20.7 ± 3 µM. For the same compound, the “IC50 (inhibitory potency)” value (hα7 AChR; GH3-hα7 cells, 5 min pre-incubation, 1.0 μM (±)-epibatidine) was “No effect”.
With `CCC1=C[C@@H]2CN3CCc4c([nH]c5ccccc45)[C@@](C(=O)OC)(C2)[C@@H]13` [(+)-Catharanthine, (+)-3,4-didehydrocoronaridine] the “nH (Hill coefficient)” value (hα4β2 AChR) was 1.48 ± 0.25, the “hα4β2/hα3β4 IC50 ratio (selectivity)” value (hα4β2 AChR) was 18.5 x-fold and the “hα4β2/hα3β4 IC50 ratio (selectivity)” value (hα4β2 AChR; listed as (+)-catharanthine) was 18 x-fold. For the same compound, the “nH (Hill coefficient)” value (hα7 AChR; [4]) was 1.43 ± 0.20, the “hα7/hα3β4 IC50 ratio (selectivity)” value (hα7 AChR) was 32.0 x-fold and the “hα7/hα3β4 IC50 ratio (selectivity)” value (hα7 AChR; listed as (+)-catharanthine) was 32 x-fold. For the same compound, the “Reversibility of inhibition of ACh-evoked currents after washing” value [1] was “reversible inhibition”, the IC50 [1] was 27 ± 4 µM and the “Selectivity for hα3β4 over α1β1γδ AChRs” value (α1β1γδ AChR) was 29 fold. The IC50 (hα3β4 AChR) was 0.68 ± 0.1 µM.
In the case of `COCCC1CC2CN3CCc4c([nH]c5ccccc45)C(C(=O)OC)(C2)C13.Cl` (racemic) [(±)-18-MC, (±)-18-Methoxycoronaridine hydrochloride], the “nH (Hill coefficient)” value (hα4β2 AChR) is reported as 1.85 ± 0.17, the “hα4β2/hα3β4 IC50 ratio (selectivity)” value (hα4β2 AChR) is reported as 4 x-fold and 4.3 x-fold and the “nH (Hill coefficient)” value (hα7 AChR; [4]) is reported as 2.21 ± 0.50. For the same compound, the “hα7/hα3β4 IC50 ratio (selectivity)” value (hα7 AChR) was 23.6 x-fold, the “Reversibility of inhibition of ACh-evoked currents after washing” value [1] was “reversible inhibition” and the IC50 [1] was 28 ± 6 µM. For the same compound, the IC50 (hα3β4 AChR) was 1.47 ± 0.21 µM and the “half-life (metabolism to 18-HC)” value [2] was ~1.67 h.
`Clc1ccc(C2CC3CCC2N3)cn1` (racemic) [(±)-epibatidine, (±)-Epibatidine, reference compound] showed an EC50 (hα7 AChR; read-out: EC50 (activation potency), agonist-induced Ca2+ influx, GH3-hα7 cells, n = 25) of 0.026 ± 0.004 µM.
For (±)-18-hydroxycoronaridine [(±)-18-HC], the “nH (Hill coefficient)” value (hα4β2 AChR) was 1.27 ± 0.06, the “hα4β2/hα3β4 IC50 ratio (selectivity)” value (hα4β2 AChR) was 8.8 x-fold and the IC50 (hα4β2 AChR) was 24.8 ± 1.2 µM. For the same compound, the “nH (Hill coefficient)” value (hα7 AChR) was 1.64 ± 0.20 and the “hα7/hα3β4 IC50 ratio (selectivity)” value (hα7 AChR) was 26.1 x-fold.
With `CC(NC(C)(C)C)C(=O)c1cccc(Cl)c1` (stereo not shown) [bupropion, bupropion hydrochloride] the “nH (Hill coefficient)” value ([3]; desensitized state [in the presence of (−)-nicotine]) was 0.75 ± 0.08 and the “nH (Hill coefficient)” value ([3]; resting state [no agonist]) was 0.72 ± 0.05.
